Results published in ChEMBL document CHEMBL5724801, “EUbOPEN Chemogenomics Library - Multiplex” (2024).
“And” between values parts separate entries of the source, which are not always exact repeats. Equal entries are not always repeated.

Test system: HEK-293T
Experiment: Multiplex assay against HEK293T
Format: toxicity, cell-based
Details: human
Method in brief: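 Live cells were stained at seeding with Hoechst33342, BioTracker Green Microtubule Cytoskeleton Dye, MitoTracker Red and Annexin V Alexa Fluor 680. Following compound addition, they were imaged on a CQ1 microscope at 37°C and 5% CO2 and gated by CellPathfinder machine learning into Hoechst high-intensity objects or normal cells, with normal cells split into healthy, pyknosed or fragmented nuclei and pyknosed cells into mitotic or apoptotic. Tubulin, mitochondrial-mass and membrane-permeability phenotypes are per cents of healthy-nucleus cells.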

[1] = 12 h, 1 µM, compound concentration 1 uM
[2] = 12 h, 10 µM, compound concentration 10 uM
[3] = 24 h, 1 µM, compound concentration 1 uM
[4] = 24 h, 10 µM, compound concentration 10 uM
[5] = 48 h, 1 µM, compound concentration 1 uM
[6] = 48 h, 10 µM, compound concentration 10 uM

COc1ccc(CC(=O)NC(N/C(=N/C#N)Nc2cccc3ncccc23)C(C)(C)C)cc1OC (stereo not given)
Population Apoptotic (%) [1]: 11.97% and 9.68% | Population Fragmented Nuclei (%) [1]: 1.67% and 3.75% | Population Hoechst High Intensity Objects (%) [1]: 0% | Population Membrane Permeable-Phenotype (%) [1]: 0.47% and 3.33% | Population Mitochondria Different-Phenotype (%) [1]: 42.45% and 26.67% | Population Mitotic Cells (%) [1]: 88.03% and 90.32% | Population Normal (%) [1]: 100% | Population Pyknosed Nuclei (%) [1]: 39.44% and 77.5% | Total Cell Count [1]: 360 and 160 | Population Apoptotic (%) [2]: 8.97% and 14.85% | Population Fragmented Nuclei (%) [2]: 3.73% and 3.91% | Population Healthy Nuclei (%) [2]: 51.24% and 17.19% | Population Hoechst High Intensity Objects (%) [2]: 0.31% and 0% | Population Membrane Permeable-Phenotype (%) [2]: 0.61% and 9.09% | Population Mitochondria Different-Phenotype (%) [2]: 26.67% and 22.73% | Population Mitotic Cells (%) [2]: 91.03% and 85.15% | Population Normal (%) [2]: 99.69% and 100% | Population Pyknosed Nuclei (%) [2]: 45.03% and 78.91% | Total Cell Count [2]: 323 and 128 | Population Apoptotic (%) [3]: 11.48% and 16.07% | Population Fragmented Nuclei (%) [3]: 1.83% and 3.87% | Population Healthy Nuclei (%) [3]: 75.87% and 34.25% | Population Hoechst High Intensity Objects (%) [3]: 0.36% and 0% | Population Membrane Permeable-Phenotype (%) [3]: 1.45% and 0% | Population Mitochondria Different-Phenotype (%) [3]: 14.46% and 11.29% | Population Mitotic Cells (%) [3]: 88.52% and 83.93% | Population Normal (%) [3]: 99.64% and 100% | Population Pyknosed Nuclei (%) [3]: 22.3% and 61.88% | Population Tubulin-Different-Phenotype (%) [3]: 13.49% and 12.9% | Population Apoptotic (%) [4]: 21.15% and 27.45% | Population Fragmented Nuclei (%) [4]: 2.03% and 2.01% | Population Healthy Nuclei (%) [4]: 74.55% and 29.53% | Population Hoechst High Intensity Objects (%) [4]: 0.22% and 0% | Population Membrane Permeable-Phenotype (%) [4]: 0.91% and 2.27% | Population Mitochondria Different-Phenotype (%) [4]: 18.73% and 22.73% | Population Mitotic Cells (%) [4]: 78.85% and 72.55% | Population Normal (%) [4]: 99.78% and 100% | Population Pyknosed Nuclei (%) [4]: 23.42% and 68.46% | Population Tubulin-Different-Phenotype (%) [4]: 20.54% and 18.18% | Total Cell Count [4]: 445 and 149 | Population Apoptotic (%) [5]: 8.22% and 21.13% | Population Fragmented Nuclei (%) [5]: 2.43% and 3.09% | Population Healthy Nuclei (%) [5]: 87.12% and 60.31% | Population Hoechst High Intensity Objects (%) [5]: 0.07% and 0% | Population Membrane Permeable-Phenotype (%) [5]: 5.75% and 0% | Population Mitochondria Different-Phenotype (%) [5]: 13.8% and 32.48% | Population Mitotic Cells (%) [5]: 91.78% and 78.87% | Population Normal (%) [5]: 99.93% and 100% | Population Fragmented Nuclei (%) [6]: 2.78% and 2.07% | Population Healthy Nuclei (%) [6]: 86.6% and 61.14% | Population Hoechst High Intensity Objects (%) [6]: 0.1% and 0% | Population Membrane Permeable-Phenotype (%) [6]: 4.76% and 3.39% | Population Mitochondria Different-Phenotype (%) [6]: 22.86% and 38.98% | Population Mitotic Cells (%) [6]: 93.2% and 77.46% | Population Normal (%) [6]: 99.9% and 100%

Cc1ccc(OCC(O)C(C)NC(C)C)c2c1CCC2.Cl (stereo not given)
Population Apoptotic (%) [1]: 34% and 45% | Population Fragmented Nuclei (%) [1]: 6% and 5% | Population Healthy Nuclei (%) [1]: 81% and 84% | Population Hoechst High Intensity Objects (%) [1]: 5% | Population Membrane Permeable-Phenotype (%) [1]: 0% | Population Mitochondria Different-Phenotype (%) [1]: 54% and 65% | Population Mitotic Cells (%) [1]: 65% and 54% | Population Normal (%) [1]: 94% | Population Pyknosed Nuclei (%) [1]: 12% and 10% | Population Tubulin-Different-Phenotype (%) [1]: 40% and 22% | Total Cell Count [1]: 409 and 360 | Population Apoptotic (%) [2]: 43% | Population Fragmented Nuclei (%) [2]: 7% and 9% | Population Healthy Nuclei (%) [2]: 67% and 76% | Population Membrane Permeable-Phenotype (%) [2]: 0% | Population Mitochondria Different-Phenotype (%) [2]: 66% and 79% | Population Mitotic Cells (%) [2]: 56% | Population Normal (%) [2]: 96% and 81% | Population Pyknosed Nuclei (%) [2]: 25% and 14% | Population Tubulin-Different-Phenotype (%) [2]: 61% and 59% | Total Cell Count [2]: 247 and 323 | Population Apoptotic (%) [3]: 35% and 28% | Population Fragmented Nuclei (%) [3]: 6% and 7% | Population Healthy Nuclei (%) [3]: 80% and 83% | Population Hoechst High Intensity Objects (%) [3]: 3% and 4% | Population Membrane Permeable-Phenotype (%) [3]: 0% | Population Mitochondria Different-Phenotype (%) [3]: 38% and 45% | Population Mitotic Cells (%) [3]: 64% and 71% | Population Normal (%) [3]: 96% and 95% | Population Pyknosed Nuclei (%) [3]: 12% and 9% | Population Tubulin-Different-Phenotype (%) [3]: 25% and 17% | Total Cell Count [3]: 548 and 444 | Population Apoptotic (%) [4]: 46% and 50% | Population Fragmented Nuclei (%) [4]: 11% and 9% | Population Healthy Nuclei (%) [4]: 71% and 78% | Population Hoechst High Intensity Objects (%) [4]: 5% and 11% | Population Membrane Permeable-Phenotype (%) [4]: 1% and 0% | Population Mitochondria Different-Phenotype (%) [4]: 53% and 60% | Population Mitotic Cells (%) [4]: 53% and 50% | Population Normal (%) [4]: 94% and 88% | Population Pyknosed Nuclei (%) [4]: 17% and 11% | Population Tubulin-Different-Phenotype (%) [4]: 47% | Total Cell Count [4]: 334 and 399 | Population Apoptotic (%) [5]: 24% and 26% | Population Fragmented Nuclei (%) [5]: 12% and 11% | Population Healthy Nuclei (%) [5]: 79% and 81% | Population Hoechst High Intensity Objects (%) [5]: 3% and 1% | Population Membrane Permeable-Phenotype (%) [5]: 0% | Population Mitochondria Different-Phenotype (%) [5]: 28% and 27% | Population Mitotic Cells (%) [5]: 75% and 73% | Population Normal (%) [5]: 96% and 98% | Population Pyknosed Nuclei (%) [5]: 8% and 7% | Population Tubulin-Different-Phenotype (%) [5]: 14% | Total Cell Count [5]: 804 and 660 | Population Apoptotic (%) [6]: 40% and 34% | Population Fragmented Nuclei (%) [6]: 10% and 11% | Population Healthy Nuclei (%) [6]: 74% and 80% | Population Hoechst High Intensity Objects (%) [6]: 5% | Population Membrane Permeable-Phenotype (%) [6]: 0% and 1% | Population Mitochondria Different-Phenotype (%) [6]: 48% and 39% | Population Mitotic Cells (%) [6]: 59% and 66% | Population Normal (%) [6]: 94% | Population Pyknosed Nuclei (%) [6]: 14% and 8% | Population Tubulin-Different-Phenotype (%) [6]: 43% and 41% | Total Cell Count [6]: 435 and 611
